This is a sample that favours compounds with a hit; in the whole collection about 3.7% have one here.
KCNQ1 block – human KCNQ1 channel inhibition; B-score at 10 µM; actives 1.3% (n = 310,000); CHO-K1 KCNQ1, FluxOR thallium flux fluorescence; stronger effect = higher value;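 active = compounds whose thallium flux B-score, printed positive for inhibition, exceeds three library SD while starting fluorescence stays within three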;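 also: channel opened by potassium depolarization with thallium stimulus after 20 min compound exposure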
Kir21 inh – Kir2.1 (mouse) channel inhibition; HEK293-Kir2.1, FluxOR thallium flux fluorescence; stronger effect = lower value; B-score at 10 µM; actives 0.85% (n = 310,000);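 active = fluorescence ratio B-score at or below minus 3 SD of library scores, with starting-brightness B-score within 2 SD, cut at about -4.2 in these data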;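 also: channel flux triggered by added potassium and thallium sulfate stimulus; B-score of peak minus minimum fluorescence over baseline after thallium stimulus; more negative B-score means stronger Kir2.1 block with less thallium influx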
KCNK3 inh – human KCNK3 channel inhibition, primary screen; O14649; AID 602410; actives 0.84% (n = 340,000); CHO-KCNK3 thallium flux, FluxOR fluorescence; stronger effect = lower value; B-score at 10 µM;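 active = B-score under library mean minus 4 SD, starting fluorescence ratio at most library mean plus 5 SD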;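 also: more negative B-score means stronger inhibition of thallium flux through KCNK3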
hERG rescue – hERG (human) protection from proarrhythmic block; Q12809; CHO-hERG, FluxOR thallium flux, dofetilide IC70 present; activation (rescue from dofetilide block), less the hit threshold, % at 10 µM; actives 0.51% (n = 310,000); AID 1511;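 active = activation above the mean of controls blocked by dofetilide plus 5 SD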;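 also: thallium influx through hERG after potassium depolarization seen as dye fluorescence rise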
KCNQ1 act – potentiates or activates the human KCNQ1 potassium channel; P51787; CHO-K1 KCNQ1, thallium flux FluxOR fluorescence; stronger effect = higher value; B-score at 10 µM; actives 0.35% (n = 310,000); AID 2648;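 active = fluorescence ratio B-score, a plate-corrected score, at least three library SD, with initial intensity B-score within 5 SD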
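Material: CHO-K1 cells stably expressing KCNQ1. Medium: assay buffer for compound exposure, DMSO matched across wells. Reagent: K+/Tl+ depolarizing stimulus. Compound dosing: single-concentration screen. Times: 37 °C overnight plating, 90-min dark dye load, 20-min compound pretreatment. Technique: FluxOR Tl+ flux fluorescence.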
KCNK9 block – human KCNK9 channel inhibition; Q9NPC2; HEK293 KCNK9, FluxOR thallium flux fluorescence; stronger effect = lower value; B-score at 10 µM; actives 1.2% (n = 310,000); AID 488922;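 active = ratio B-score over 3 SD below the library mean, with starting fluorescence within 5 SD of its mean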;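 also: negative B-score means less thallium flux so channel inhibition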
Active calls of the source: *; i = inactive; nt = not tested or not shown.

SMILES	KCNQ1 block	Kir21 inh	KCNK3 inh	hERG rescue	KCNQ1 act	KCNK9 block
CC(C)NCCCCOc1ccccc1-c1ccccc1	i	-5.6*	nt	-2	i	i
Cc1c(N2C(=O)/C(=C/C3CC=CCC3)SC2=S)c(=O)n(-c2ccccc2)n1C (stereo unspecified)	i	0.12	i	-1	i	i
COc1ccc(/C=C/C(=O)N2CCCc3ccccc32)c(OC)c1	i	2.1	i	-11	i	i
COc1ccc2nc(N3CCCCC3)c(/C=C3\SC(=S)NC3=O)cc2c1	i	0.99	i	7.4*	i	i
Cc1cccc(C)c1OCc1cc(C(=O)N2CCN(Cc3nccn3C)CC2)no1	i	1.1	i	-6	i	i
COC(=O)c1c(NC(=O)C(C)(C)C)csc1C	i	-0.36	i	8.2*	i	i
CCOc1ccc2nc(N3CCCCCC3)sc2c1	i	3.8	i	-7	i	i
CCOc1ccc(-c2c(=O)n(O)c3ccccc3[n+]2[O-])cc1	i	-0.47	i	18*	12*	i
CN(C)CCCCOc1ccccc1-c1ccccc1	i	-2.7	i	-9	i	i
COc1ccc(OC)c(N2CC(O)=C(c3nc4ccccc4s3)C2=N)c1	i	-0.23	i	-12	i	-6.6*
O=C(/C=C/c1ccc(Cl)cc1)c1cccnc1	i	-7.9*	i	-12	i	i
CC1CC2C(C(O)CC3(C)C2CCC3(O)C(=O)CO)C2(C)C=CC(=O)C=C12 (stereo unspecified)	nt	nt	i	nt	nt	nt
O=C(NC(=S)Nc1nc(-c2ccc(Br)cc2)cs1)c1cccnc1	i	0.05	i	-9	i	i
CCOC(=O)c1cnc2c(OC)cccc2c1Oc1ccccc1	i	-7.9*	i	-7	i	i
O=c1c2ccccc2c(C=NCCCN2CCOCC2)c(O)n1Cc1ccccc1	i	-5.8*	i	-11	i	i
CCC(C(=O)Nc1cccc(S(=O)(=O)N(C)c2ccccc2)c1)c1ccccc1 (stereo unspecified)	nt	nt	-9.9*	nt	nt	nt
N#C/C(=C\c1ccccc1[N+](=O)[O-])C(=O)NCc1ccccc1	6*	-1.1	i	-15	i	i
COc1cccc(CN2CCNC(=O)C2CC(=O)N(C)C2CCCCC2)c1 (stereo unspecified)	i	-1.6	i	-11	i	i
Cc1ccc(NC(=O)CN2C(=O)S/C(=C/c3ccc(-c4cc(C(=O)O)ccc4C)o3)C2=O)cc1C	i	-1.2	i	-2	i	i
N=c1n(CCN2CCCCC2)c2ccccc2n1CC(O)COc1ccccc1 (stereo unspecified)	i	-3.2	i	-5	i	i
Cc1cc(C)n(-c2c(C)[nH]c3ccccc23)n1	i	-4.2*	i	-4	i	i
O=S(=O)(NC1CCCCC1Oc1ccccc1)c1ccccc1 (stereo unspecified)	i	-5.4*	i	-13	i	i
Cc1ccc(S(=O)(=O)N2C[C@@H]3[C@H]4CC[C@H](C4)[C@@H]3[C@@H](C)[C@H]2C#N)cc1	nt	nt	i	nt	nt	nt
Cc1ccc(-c2cc(-c3ccc(Cl)cc3)c(C#N)c(N)n2)o1	i	-4.5*	i	-13	i	i
CCOC(=O)c1sc(NC(=S)NC(=O)c2ccco2)nc1C	i	1.3	i	8.9*	9*	i
SMILES	KCNQ1 block	Kir21 inh	KCNK3 inh	hERG rescue	KCNQ1 act	KCNK9 block
Cc1noc(C)c1CN(C(=S)NC(C)C)c1ccccc1	i	-6.5*	i	-11	i	i
COc1ccc2cc(C(C)C(=O)Nc3cccc(S(=O)(=O)N(C)C)c3)ccc2c1 (stereo unspecified)	i	1.8	i	-1	i	i
CCOC(=O)C1=C(CSc2nc3c(cc2C#N)CCC3)OC(N)=C(C#N)C1c1ccccc1 (stereo unspecified)	i	0.12	i	-9	i	-6.7*
COC(=O)c1sc(NC(=S)NC(=O)c2ccc(F)cc2)nc1C	i	-1.3	nt	-4	i	i
COc1ccc(Nc2nc(NCC3CCCO3)c3ccccc3n2)c(OC)c1 (stereo unspecified)	i	-9.9*	i	-11	i	i
Cc1ccc(NC(=S)NC(=O)c2sc3ccccc3c2Cl)c(C(=O)O)c1	i	2.2	nt	8.6*	9*	i
O=C(NCC1CCCO1)c1ccc2[nH]c3c(c2c1)CCCC3 (stereo unspecified)	nt	nt	i	nt	nt	nt
COc1ccc(CN2CCN(C(=O)Cn3nc(C(=O)O)c4ccccc4c3=O)CC2)cc1F	i	-0.88	i	-10	i	i
CCOC(=O)CSc1nc2ccccc2c(=O)n1CC(C)C	i	-3	i	-7	i	i
CC(=O)N[C@@H](Cc1c[nH]c2ccccc12)C(=O)OCC(=O)Nc1cc(C)on1	nt	nt	i	nt	nt	nt
CCS(=O)(=O)N1CCN(c2ncnc3sc(C)c(C)c23)CC1	i	0.93	i	-2	i	i
CC1(C)CC(N2CCN(CCO)CC2)=CC(=S)N1	i	-0.52	i	-6	10*	i
COc1ccc(NC(=O)c2cn(-c3ccccc3)nc2-c2cc3ccccc3o2)cc1	7*	-1.8	i	-5	i	i
O=C(NC(=S)N1CCc2ccccc21)c1ccccc1	i	3.5	i	24*	i	i
CCN(CC(=O)Nc1ccc(NC(C)=O)cc1)C(=O)c1c(C)nn(Cc2ccc(C)cc2)c1Cl	nt	nt	i	nt	nt	nt
CCCN(CCC)C(=O)CC(c1ccccc1)c1ccco1 (stereo unspecified)	i	-3.2	i	-7	i	i
CSc1nc2ccccc2n1CC(=O)Nc1cc(C(F)(F)F)ccc1N1CCOCC1	i	-1.6	i	-9	i	-7.8*
Nc1nonc1-n1nnc(C(=O)N/N=C/c2cccc(Cl)c2Cl)c1CN1CCCC1	i	-1.1	i	40*	i	i
NC(N)=NN=C1CCCCCCCCCCC1	7*	-11*	i	-26	i	i
CCOc1ccc(CN(C(=O)c2oc3cc(C)ccc3c2C)C2CCS(=O)(=O)C2)cc1 (stereo unspecified)	i	-2.3	i	-16	i	-6.7*
Cc1ccccc1C(=O)c1cccn1CC(=O)NCCCN1CCCCC1	i	0.2	i	-4	i	i
COc1ccccc1N1CCN(C2CCN(C(=O)c3cccc(F)c3)CC2)CC1	i	-0.26	i	-1	i	i
CC(C)(C)OC(=O)N1CCC[C@H]1c1nnc(SCc2ccccc2Cl)o1	i	-8*	i	-10	i	i
N#Cc1ccc(C2=NC(C(F)(F)F)(C(F)(F)F)c3c(n(Cc4ccco4)c(=O)[nH]c3=O)N2)cc1	7*	0.47	i	-17	i	i
CCOc1cc(NC(=O)C2CC2)c(OCC)cc1NC(=O)c1cc(OC)c(OC)c(OC)c1	i	0.55	i	-10	i	i
